Reference: article PMC7949150 (The Journal of Biological Chemistry, 2021)

Tests used:
[1] = Plasma protein binding; type: in vitro ADME
[2] = system: H3K27me3 levels in KARPAS-422 tumors; assay: Tumor pharmacodynamic assay; type: in vivo, mice; details: Day 12
[3] = biological target: PRC2 (Homo sapiens, UniProt Q15910); assay: Differential scanning fluorimetry binding assay; details: 750 nM PRC2, 20 μM compound, 200 μM activating peptide; mean ± SEM, N = 3
In short: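 In-house pentameric PRC2 was mixed with test compound, H3K27me3 activator peptide and 4× thermal-shift dye in 50 mM Hepes pH 7.4, 100 mM NaCl, 1 mM TCEP, 0.2% DMSO. The mix was equilibrated 90 min at RT, then melted from 25 °C to 95 °C at 0.05 °C/s in a real-time PCR instrument. Tm was taken from the first-derivative peak and from a Boltzmann fit. ΔTm is compound minus DMSO control.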

PRC2, sequence (Q15910 whole entry): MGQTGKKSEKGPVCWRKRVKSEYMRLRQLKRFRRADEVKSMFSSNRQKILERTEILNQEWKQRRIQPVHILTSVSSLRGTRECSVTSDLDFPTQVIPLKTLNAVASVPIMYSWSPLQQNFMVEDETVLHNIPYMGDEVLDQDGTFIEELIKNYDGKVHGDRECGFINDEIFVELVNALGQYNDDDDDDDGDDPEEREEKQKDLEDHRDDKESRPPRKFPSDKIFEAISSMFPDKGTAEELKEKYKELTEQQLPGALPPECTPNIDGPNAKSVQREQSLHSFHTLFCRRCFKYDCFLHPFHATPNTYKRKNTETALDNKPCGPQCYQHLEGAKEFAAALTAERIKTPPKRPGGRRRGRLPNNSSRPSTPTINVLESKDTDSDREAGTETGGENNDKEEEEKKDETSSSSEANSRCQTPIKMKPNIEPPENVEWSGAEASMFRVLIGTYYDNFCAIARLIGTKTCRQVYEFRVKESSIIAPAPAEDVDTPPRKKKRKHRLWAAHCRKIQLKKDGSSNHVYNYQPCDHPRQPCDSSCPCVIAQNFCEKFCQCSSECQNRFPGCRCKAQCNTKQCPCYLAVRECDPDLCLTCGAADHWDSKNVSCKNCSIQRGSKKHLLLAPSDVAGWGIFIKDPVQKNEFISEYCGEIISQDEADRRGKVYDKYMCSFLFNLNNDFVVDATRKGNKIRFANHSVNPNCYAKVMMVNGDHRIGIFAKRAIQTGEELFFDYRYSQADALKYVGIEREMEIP
PRC2, sequence (O75530 whole entry partner): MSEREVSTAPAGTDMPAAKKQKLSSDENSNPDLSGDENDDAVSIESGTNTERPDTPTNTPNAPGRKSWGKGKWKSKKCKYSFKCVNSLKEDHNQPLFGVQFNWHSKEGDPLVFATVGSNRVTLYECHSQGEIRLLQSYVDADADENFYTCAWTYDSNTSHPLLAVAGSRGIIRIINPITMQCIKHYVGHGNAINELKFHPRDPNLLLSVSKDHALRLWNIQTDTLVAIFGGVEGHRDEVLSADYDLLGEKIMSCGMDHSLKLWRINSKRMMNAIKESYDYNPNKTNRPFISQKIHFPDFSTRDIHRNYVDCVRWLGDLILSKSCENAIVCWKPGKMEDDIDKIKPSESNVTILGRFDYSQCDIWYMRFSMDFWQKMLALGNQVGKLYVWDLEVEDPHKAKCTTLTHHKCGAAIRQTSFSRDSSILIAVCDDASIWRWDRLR
PRC2, sequence (Q15022 whole entry partner): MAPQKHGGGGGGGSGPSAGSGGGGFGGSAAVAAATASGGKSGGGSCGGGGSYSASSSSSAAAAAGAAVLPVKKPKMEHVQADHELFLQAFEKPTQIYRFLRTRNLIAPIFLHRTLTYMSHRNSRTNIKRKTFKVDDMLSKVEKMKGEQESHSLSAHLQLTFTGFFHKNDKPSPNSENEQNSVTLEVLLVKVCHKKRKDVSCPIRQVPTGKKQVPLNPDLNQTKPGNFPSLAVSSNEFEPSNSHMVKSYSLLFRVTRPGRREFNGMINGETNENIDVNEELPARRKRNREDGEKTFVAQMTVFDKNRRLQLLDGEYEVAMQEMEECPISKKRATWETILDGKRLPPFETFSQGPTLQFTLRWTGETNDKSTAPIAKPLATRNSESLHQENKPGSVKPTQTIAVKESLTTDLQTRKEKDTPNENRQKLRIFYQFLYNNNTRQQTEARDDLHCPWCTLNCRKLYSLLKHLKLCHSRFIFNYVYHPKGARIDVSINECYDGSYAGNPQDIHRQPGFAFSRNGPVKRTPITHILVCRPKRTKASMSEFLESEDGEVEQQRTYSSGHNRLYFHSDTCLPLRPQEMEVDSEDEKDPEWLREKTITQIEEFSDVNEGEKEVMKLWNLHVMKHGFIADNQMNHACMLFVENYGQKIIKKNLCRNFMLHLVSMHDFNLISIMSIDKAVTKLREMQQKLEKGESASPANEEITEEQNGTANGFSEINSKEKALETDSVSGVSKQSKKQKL
PRC2, sequence (Q16576 whole entry partner): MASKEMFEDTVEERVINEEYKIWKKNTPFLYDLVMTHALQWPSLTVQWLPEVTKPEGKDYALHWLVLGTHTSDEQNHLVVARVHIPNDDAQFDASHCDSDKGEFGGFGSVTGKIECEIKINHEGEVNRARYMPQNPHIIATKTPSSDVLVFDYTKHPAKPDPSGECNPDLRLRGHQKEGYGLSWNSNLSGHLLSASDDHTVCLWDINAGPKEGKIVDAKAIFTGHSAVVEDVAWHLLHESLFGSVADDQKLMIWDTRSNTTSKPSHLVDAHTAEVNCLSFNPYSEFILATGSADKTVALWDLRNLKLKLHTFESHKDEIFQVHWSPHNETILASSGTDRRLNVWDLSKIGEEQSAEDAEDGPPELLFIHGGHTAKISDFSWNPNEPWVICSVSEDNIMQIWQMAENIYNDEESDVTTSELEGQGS
PRC2, sequence (Q09028 whole entry partner): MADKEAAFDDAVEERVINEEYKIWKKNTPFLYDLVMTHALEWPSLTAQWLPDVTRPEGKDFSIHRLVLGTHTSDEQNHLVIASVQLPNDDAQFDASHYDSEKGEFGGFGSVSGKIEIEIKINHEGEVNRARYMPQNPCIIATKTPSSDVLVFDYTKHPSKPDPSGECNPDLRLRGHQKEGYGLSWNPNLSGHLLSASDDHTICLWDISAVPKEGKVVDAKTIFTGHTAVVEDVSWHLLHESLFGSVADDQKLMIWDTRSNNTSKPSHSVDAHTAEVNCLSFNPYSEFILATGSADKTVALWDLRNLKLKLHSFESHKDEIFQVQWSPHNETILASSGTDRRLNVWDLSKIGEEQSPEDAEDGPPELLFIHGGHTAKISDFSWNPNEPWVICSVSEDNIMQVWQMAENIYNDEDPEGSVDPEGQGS

| Compound | fraction unbound [1] | reduction in H3K27me3 levels in tumors ([2]; 25 mg/kg QD PO) | H3K27me3 levels in tumors ([2]; 160 mg/kg BID PO) | total plasma levels (25 mg/kg QD PO, 1 h postdose on Day 12) | total concentration in tumors (female, CB-17 SCID, mouse, in vivo) | ΔTmD (first derivative melting peak) [3] |
| --- | --- | --- | --- | --- | --- | --- |
| CCN(c1cc(-c2ccc(CN3CCOCC3)cc2)cc(C(=O)NCc2c(C)cc(C)[nH]c2=O)c1C)C1CCOCC1 [Tazemetostat] | 0.009 | no statistically significant reduction | significant loss of H3K27me3 levels | 6100 ng/mL | 730 ng/g |  |
| COc1cc(C)[nH]c(=O)c1CNC(=O)c1c(C)n([C@H](C)C2CCN(CC(F)(F)F)CC2)c2ccccc12 [CPI-1205, (R)-N-((4-Methoxy-6-methyl-2-oxo-1,2-dihydropyridin-3-yl)methyl)-2-methyl-1-(1-(1-(2,2,2-trifluoroethyl)piperidin-4-yl)ethyl)-1H-indole-3-carboxamide] |  |  |  |  |  | 11.54 ± 0.05 °C |
